# High-throughput results (PubChem BioAssay)
# Sampled rows, rich in hits. Any-hit rate of the full collection: about 2.4%.
# Tb MetRS inh – blocks T. brucei methionyl-tRNA synthetase activity | inhibition, % at 11.9 µM | 0.4% of 360,000 active | purified T. brucei MetRS, ATP depletion, Kinase-Glo luminescence | AID 624268;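 active = inhibition above a per-plate cutoff of the control wells' mean inhibition plus 3 SD, cut at about 5.5% in these data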;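 also: 0% = DMSO wells median and 100% = median of wells with control inhibitor compound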
#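 Material – parasite MetRS enzyme · Medium – HEPES-MgCl2-KCl buffer plus DTT, spermine, BSA, pyrophosphatase · Reagent – ATP, methionine and E. coli bulk tRNA substrates · Times – 15 min enzyme-compound preincubation, 2 h reaction, 10 min detection, 25 °C · Measured by – luminescence of leftover ATP · Evaluation – percent inhibition relative to median high and low control wells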
# aDG glyco up – increases alpha dystroglycan glycosylation. Pro5-aDG cells, alpha-DG glycosylation AlphaScreen (IIH6); 0% Pro5, 100% B10-LARGE cell signal. activation, % at 10 µM. 0.22% of 360,000 active;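 active = activation of at least 8% versus controls, or a plate z-score of at least 8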;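 also: Pro5 are CHO cells carrying HIG-tagged alpha-DG that lacks glycosylation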
# MC4R ag barr – human MC4R agonism via beta-arrestin; 0.98% of 360,000 active; activation, % at 8.9 µM; P32245; U2OS MC4R beta-arrestin complementation, luminescence; percent of melanotan II response, DMSO zero;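 active = activation above a per-plate cutoff, the mean activation of sample wells on that plate plus 3 SD, cut at about 8% in these data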
# Target sequence (P32245 whole entry, looked up): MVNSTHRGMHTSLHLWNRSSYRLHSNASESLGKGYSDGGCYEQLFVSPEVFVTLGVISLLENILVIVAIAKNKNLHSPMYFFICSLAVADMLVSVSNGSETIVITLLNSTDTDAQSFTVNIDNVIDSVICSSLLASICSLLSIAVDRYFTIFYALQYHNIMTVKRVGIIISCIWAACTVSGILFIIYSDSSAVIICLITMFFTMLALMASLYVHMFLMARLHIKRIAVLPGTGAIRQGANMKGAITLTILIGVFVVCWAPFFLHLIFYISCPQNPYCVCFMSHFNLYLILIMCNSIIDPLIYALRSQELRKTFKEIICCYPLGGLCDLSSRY
# MC4R antag cAMP – human MC4R antagonism in cAMP assay; 0.48% of 360,000 active; P32245; inhibition, % at 6.5 µM; AID 540295; MC4R-expressing cells, MTII-stimulated cAMP, LANCE TR-FRET;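 active = inhibition above its plate's cutoff, the mean of tested wells on that plate plus 3 SD, cut at about 29% in these data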;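 also: 0% = Melanotan II alone and 100% = Melanotan II plus saturating MCL0020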
#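 Test system: U2OS cells stably expressing human melanocortin 4 receptor (MC4R); also added: Melanotan II challenge; compound: 6.5 µM single dose; timing: 30-min compound preincubation, 1-h Melanotan II challenge, 1-h detection, room temperature; signal: Eu-cAMP/anti-cAMP TR-FRET, emission 671 nm; repeats: one well per compound, no replicates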
# NTR1 agonist – activates human neurotensin receptor 1 | P30989 | NTR1-U2OS beta-arrestin-GFP spot imaging, agonist mode | activation, % at 20 µM | 0.17% of 330,000 active | AID 493036;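 active = activation at or above 40% of the spot to cytoplasm intensity ratio, with at least 20 cells analyzed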;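 also: 0% = DMSO without peptide and 100% = 100 nM NTR1 peptide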
# H9c2 TAG inh – triacylglycerol accumulation inhibition | inhibition, % at 12.5 µM | AID 651582 | 0.66% of 230,000 active | H9c2 cells, Nile Red lipid (TAG) fluorescence; cells loaded with 200 µM oleic acid;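 active = pattern-corrected inhibition of lipid staining of at least 50% with the nuclear-stain viability signal not falling by more than 50%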;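 also: 0% = DMSO wells and 100% = triacsin C control wells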
# Tb MetRS conf – confirmation of Trypanosoma brucei MetRS inhibitors. shares compounds with Tb MetRS inh. T. brucei MetRS enzyme, luminescence (ATP depletion). inhibition, % at 11.9 µM. 93% of 1,400 active; in the data active = inhibition above about 7%
# Jurkat cytotox – kills Jurkat cells in T. brucei MetRS counterscreen; shares compounds with Tb MetRS inh; Jurkat cells viability, ATP luminescence; inhibition, % at 8.3 µM; 12% of 1,400 active; AID 624413; in the data active = inhibition above about 15%;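 also: 0% = vehicle and 100% = reference inhibitor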
# TbMetRS FP orth – inhibits T. brucei methionyl tRNA synthetase in orthogonal FP test; AID 651607; 44% of 1,400 active; inhibition, % at 11.9 µM; shares compounds with Tb MetRS inh; purified T. brucei MetRS, fluorescence polarization; in the data active = inhibition above about 17%;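 also: 0% = vehicle wells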
# * = called active by the depositor; / = no result given.
SMILES,Tb MetRS inh,aDG glyco up,MC4R ag barr,MC4R antag cAMP,NTR1 agonist,H9c2 TAG inh,Tb MetRS conf,Jurkat cytotox,TbMetRS FP orth
Cc1[nH]c2ccc(Br)cc2c(=O)c1CN1CCCCC1,34*,0,2,4,-1,/,55*,-7,27*
CCOC(=O)C1CCCN(C(=O)c2ccc3ccccc3c2)CC1 (configuration not stated),0,0,-2,-4,/,-10,/,/,/
O=C1CC(N2CCC(c3nc4ccccc4o3)CC2)C(=O)N1c1cc(Cl)cc(Cl)c1 (configuration not stated),6.0*,0,3,4,2,/,2,3,-6
CCCC(=O)NC(NC(=S)Nc1ccc(S(N)(=O)=O)cc1)C(Cl)(Cl)Cl (configuration not stated),0,0,-1,16,6,/,/,/,/
CC(=O)NC(c1ccc(F)c(F)c1)c1nc(-c2cccc(C(C)C)c2)cs1 (configuration not stated),-1,0,1,0,/,4,/,/,/
COC(=O)c1sc(-c2ccccc2)cc1NC(C)=O,-1,0,-1,1,0,0,/,/,/
O=C(COC(=O)Cn1cnc2ccccc21)Nc1cccc(S(=O)(=O)N2CCOCC2)c1,35*,-1,-2,12,0,7,57*,2,31*
O=C(CCCOc1ccc(Cl)cc1Cl)NCCCn1ccnc1,6.5*,0,0,15,0,/,18*,-7,11
O=C(Nc1ccc(Nc2ccccc2)cc1)C1CC1,0,0,-2,-5,0,-9,/,/,/
O=C(Cn1cnc2ccccc21)Nc1ccc(C(=O)O)cc1,0,0,-2,9,2,/,/,/,/
COc1ccc(NC(=O)Cn2nnc(-c3ccccc3NC(=O)C3CC3)n2)cc1,-1,0,0,0,-1,/,/,/,/
CN(Cc1ccc(Cl)c(Cl)c1)C(c1cc2ccccc2o1)c1nnnn1C(C)(C)C (configuration not stated),0,0,/,/,/,/,/,/,/
O=C(CSc1nc2ccc(Cl)cc2[nH]1)Nc1ccc2[nH]c(=O)[nH]c2c1,8.3*,0,-2,3,2,-1,33*,-6,15
CCCC(=O)N1CCC1(C)C(=O)NS(=O)(=O)c1cc2c(cc1C)CCCS2(=O)=O (configuration not stated),0,0,-2,7,/,12,/,/,/
O=C(Nc1ccccc1)Nc1cc(S(=O)(=O)N2CCOCC2)ccc1N1CCCC1,8.5*,0,-1,3,0,/,20*,3,12
COc1ccc(/C=N/Nc2cc(N3CCOCC3)ncn2)c(OC)c1,-1,0,0,4,1,/,/,/,/
CCCOc1cccc(OCC(=O)Nc2nc3ccccc3[nH]2)c1,29*,0,-2,5,-2,-5,48*,9,20*
O=C(CSc1nnc2c(n1)[nH]c1ccccc12)NCc1ccco1,8.3*,0,-3,1,0,-5,14*,9,7
CCOC(=O)c1sc(NC(=O)Nc2ccccc2)cc1C,11*,2,4,6,4,/,28*,15,36*
Cc1ccc2nc(-c3ccc(SCC(=O)O)nc3)[nH]c2c1,10*,0,0,2,0,-6,21*,-3,4
CCCc1cc(=O)oc2cc(C)cc(OCC(=O)NC(Cc3c[nH]c4ccc(O)cc34)C(=O)O)c12 (configuration not stated),7.0*,0,0,9,-1,/,12*,-3,-1
N#C/C(=C/c1ccc(-c2ccc([N+](=O)[O-])cc2)o1)C(=O)Nc1nc(-c2cccs2)cs1,0,0,-1,7,/,-1,/,/,/
O=C(NCc1cc(Cl)cc(Cl)c1)c1ccc2nc([C@H]3C[C@H](O)[C@@H](CO)O3)[nH]c2c1,22*,0,-1,-1,/,6,49*,-2,33*
